INS-1E GSIS act: primary screen for activators of insulin secretion dependent on glucose, INS-1E cells, GLuc reporter luminescence; INS-1E GLuc reporter insulin secretion, 2-3 h; 370,000 tested, 0.61% active; activation, % at 16.6 µM;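 active = lowest replicate activation of at least 40%, so every replicate reaches that level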
ERAP1 inh: ERAP1 (human) enzyme inhibition | inhibition, % at 10.7 µM | 340,000 tested, 0.15% active | Q9NZ08 | recombinant ERAP1, Leu-AMC fluorescence, 60 min | AID 652197;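 active = mean replicate inhibition of at least 30%, or all replicates individually reaching that 30% level; inactive = mean below 30% and not every replicate reaching it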
miR-122 sensor: miR-122 inhibition in Huh7 cells; AID 602342; 340,000 tested, 0.3% active; activation (reporter increase), % at 12.5 µM; Huh7 miR-122 Renilla luciferase sensor, 48 h; neutral wells = 0, positive control = 100;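 active = mean replicate activation score at least 90 and every replicate individually at or above 90; inconclusive = only one of the two criteria met; inactive = neither criterion met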;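 note: higher luciferase means less miR-122 activity so hits act as miR-122 inhibitors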
E-selectin induc: E-selectin induction on HUVECs; 260,000 tested, 0.37% active; AID 686992; HUVEC E-selectin immunofluorescence imaging; normalized: neutral wells 0, TNF-alpha wells 100; activation, % at 7.58 µM;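 active = mean E-selectin-positive cell signal at least 10% of the positive control, reached in at least 60% of replicates, without over 20% cell loss; inconclusive = no rule given, readout overlaps actives, possibly toxicity-flagged; inactive = the rest, including those meeting only one limit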
Target sequence (P16581 whole entry, looked up): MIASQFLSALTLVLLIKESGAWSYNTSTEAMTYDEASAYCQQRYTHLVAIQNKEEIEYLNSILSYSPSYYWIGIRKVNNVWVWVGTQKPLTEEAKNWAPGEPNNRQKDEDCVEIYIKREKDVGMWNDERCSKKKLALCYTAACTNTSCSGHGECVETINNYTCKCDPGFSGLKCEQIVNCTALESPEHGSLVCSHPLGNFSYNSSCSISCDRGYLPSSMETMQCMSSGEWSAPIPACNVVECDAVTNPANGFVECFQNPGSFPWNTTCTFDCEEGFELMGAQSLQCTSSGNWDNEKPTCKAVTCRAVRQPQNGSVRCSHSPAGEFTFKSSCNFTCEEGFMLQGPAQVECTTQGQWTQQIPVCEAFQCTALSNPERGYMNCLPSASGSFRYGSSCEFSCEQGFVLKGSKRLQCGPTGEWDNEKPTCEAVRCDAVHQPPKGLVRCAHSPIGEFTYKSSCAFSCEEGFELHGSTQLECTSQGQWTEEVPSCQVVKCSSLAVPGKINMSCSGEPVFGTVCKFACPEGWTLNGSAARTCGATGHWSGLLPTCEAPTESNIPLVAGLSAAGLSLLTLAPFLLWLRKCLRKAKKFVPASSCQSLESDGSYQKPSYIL
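Test system: HUVEC; input: 3,000 HUVEC/well; measured by: immunofluorescence imaging; read-out: % PE-positive cells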
DENV2 CPE: DENV2-induced cell death inhibition; DENV2-infected cells, cytopathic effect rescue, plate reader; CPE inhibition, % at 9.99 µM; 350,000 tested, 1.7% active; in the data active = CPE inhibition above about 20%, passing the limit was not always enough; inconclusive = no clear call, values can overlap the other calls; tested in BHK-21 cells
CFTR F508del cor: correctors of CFTR F508del function in bronchial epithelial cells; CFBE cells, YFP halide quenching; stimulated with forskolin plus potentiator P3; % fluorescence drop versus neutral controls; activity (quench increase), % at 7.58 µM; 350,000 tested, 0.36% active; AID 720511;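 active = mean added fluorescence quench of at least 8% versus neutral control, with both replicates also reaching 8%; inconclusive = only one of the mean or replicate conditions met; inactive = mean below 8% and not both replicates reaching 8%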;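 note: cells transiently co-express mutant CFTR-F508del with the halide-sensitive YFP; corrector assay measuring rescue of mutant channel to the surface after 24 h compound exposure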
Large screens that a line does not name were inactive; [ ] = remark or other dose. Sampled rows, rich in hits. Any-hit rate of the full collection: about 2.6%.

COCC(=O)Nc1ccc2c(c1)C(=O)N(C)[C@H]1CC[C@H](CC(=O)NCc3cccc(F)c3)O[C@H]1CO2	DENV2 CPE inconclusive (no result: ERAP1 inh)
CC(C)(C(=O)N1CCC1(C)C(=O)NS(=O)(=O)c1cccc(Cl)c1)c1ccccc1 (stereo unspecified)	INS-1E GSIS act 41.1, DENV2 CPE 43.7
COc1ccc(NC(=O)N(C)C[C@@H]2Oc3ccc(NC(=O)Nc4ccc(F)cc4)cc3C(=O)N([C@H](C)CO)C[C@H]2C)cc1	none
C[C@H](CO)N1C[C@H](C)[C@H](CN(C)C(=O)Nc2cccc3ccccc23)OCCCC[C@H](C)Oc2ccc(NS(=O)(=O)c3cn(C)cn3)cc2C1=O	DENV2 CPE 103 (no result: ERAP1 inh)
Cc1ccc(-c2nnc(SCC(=O)N3c4ccccc4NC(=O)C3(C)C)n2N)cc1	none (no result: INS-1E GSIS act, ERAP1 inh, E-selectin induc, DENV2 CPE, CFTR F508del cor)
CCC[N+](C)(C)C(C)C(OC(C)=O)c1ccccc1 (stereo unspecified)	ERAP1 inh 40.8
COc1ccc(Cc2n[nH]c(=S)n2-c2cc(C)ccc2C)cc1OC	DENV2 CPE 96
COc1ccc(NC(=O)N(C)C[C@@H]2Oc3cc(-c4cccc(C(=O)N(C)C)c4)ccc3S(=O)(=O)N([C@@H](C)CO)C[C@@H]2C)cc1	none
O=C(NCc1ccc2c(c1)OCO2)C(=O)NCC1OCCCN1S(=O)(=O)c1ccccc1 (stereo unspecified)	DENV2 CPE 41 (no result: INS-1E GSIS act, E-selectin induc)
CCC(=O)Nc1ccc2c(c1)OC[C@@H](C)N(C(=O)CN1CCOCC1)C[C@H](C)[C@@H](OC)CN(C)C2=O	none (no result: CFTR F508del cor)
Nc1nc2n(n1)C(c1cccc(Cl)c1)CC(c1ccc(F)cc1)N2 (stereo unspecified)	INS-1E GSIS act 49
O=S(=O)(Nc1ccc(N2CCOCC2)cc1)c1cc(Cl)ccc1Cl	miR-122 sensor 94
C[C@@H]1CN([C@@H](C)CO)C(=O)Cc2cc(NC(=O)CCCCCC(=O)Nc3ccccc3N)ccc2O[C@@H]1CN(C)Cc1ccc2c(c1)OCO2	DENV2 CPE 60
CCc1cc(Cn2nc(-c3ccccc3)cc2C(=O)NCc2cccc(Br)c2)on1	DENV2 CPE 90 (no result: miR-122 sensor)
CCC(=O)Nc1ccc2c(c1)OC[C@H](C)N(C(=O)C1CC1)C[C@@H](C)[C@H](OC)CN(C)C2=O	none
COc1ccc(C2C3=C(CC(C)(C)CC3=O)Nc3cc4c(cc32)OCO4)cc1 (stereo unspecified)	none (no result: ERAP1 inh, E-selectin induc, DENV2 CPE, CFTR F508del cor)
CCOC(=O)[C@@H]1[C@H]2COc3ccc(Br)cc3[C@H]2N2C(=O)N(c3ccc(C)cc3)C(=O)[C@]12C	none
O=C(O)c1ccc2c(c1)SC1=NS(=O)(=O)CCN12	none
O=C(NC(=S)Nc1ccc(Br)cn1)c1cncc(Br)c1	none (no result: INS-1E GSIS act, ERAP1 inh, E-selectin induc, DENV2 CPE, CFTR F508del cor)
COC(=O)C1=C(C)N(Cc2ccc(C(F)(F)F)cc2)C(=NCc2ccccc2C(F)(F)F)NC1c1ccccc1 (stereo unspecified)	none (no result: miR-122 sensor)
Nn1c(SCCOc2ccccc2)nnc1-c1cccnc1	none (no result: CFTR F508del cor)
CC(C)(Cc1cccc(CC(C)(C)C(=O)O)c1)C(=O)O	none
CC(C)NC(=O)Nc1cccc2c1O[C@H](CN(C)S(=O)(=O)c1cccs1)[C@@H](C)CN([C@@H](C)CO)C2=O	none (no result: ERAP1 inh, DENV2 CPE)
CCCNC(=O)N1CC2(CCN(CC3CC3)CC2)c2c([nH]c3cc(OC)ccc23)[C@@H]1CO	DENV2 CPE 24 (no result: miR-122 sensor)
O=C(C[C@@H]1CC[C@H]2[C@@H](COC[C@@H](O)CN2C(=O)Nc2cc(Cl)cc(Cl)c2)O1)N1CCCCC1	none
CC(C)NC(=O)N1CCCCN2[C@@H](CO)[C@@H](c3ccc(Br)cc3)[C@@H]2C1	DENV2 CPE 68
CCC(=O)N1C[C@@H](C)[C@@H](OC)CN(C)C(=O)c2cc(NC(=O)c3cnccn3)ccc2OC[C@@H]1C	none
CO[C@H]1CN(C)C(=O)c2ccc(NC(=O)c3ccno3)cc2OC[C@H](C)NC[C@@H]1C	none (no result: miR-122 sensor)
C#Cc1ccc(NC(=O)C2(C)CCN2C(=O)c2cc(C)n(C)n2)cc1 (stereo unspecified)	CFTR F508del cor 8.1
COc1ccc(NC(=O)N[C@H]2CC[C@@H](CCn3cc(C4(O)CCCC4)nn3)O[C@@H]2CO)cc1	DENV2 CPE 93 (no result: miR-122 sensor)
O=C(CN1CCN(c2ccc(O)cc2)CC1)Nc1ccccc1C(=O)NCCc1ccccc1	E-selectin induc 66
CCc1c(C)c2ccc(OC(C)C(=O)NC(Cc3c[nH]c4ccc(O)cc34)C(=O)O)c(C)c2oc1=O (stereo unspecified)	none (no result: E-selectin induc)
CCCCN(C(=O)CSc1nnc(-c2ccccc2)o1)c1c(N)n(CCC)c(=O)[nH]c1=O	DENV2 CPE 79 (no result: miR-122 sensor, E-selectin induc)
COC(=O)COc1ccc2c(c1)O/C(=C\c1cccc([N+](=O)[O-])c1)C2=O	none
CC(C)(C)C1CCC(=O)N(CCOc2ccccc2)CC1 (stereo unspecified)	DENV2 CPE 66
c1ccc(-c2nc(-c3ccncc3)n[nH]2)nc1	none (no result: INS-1E GSIS act, miR-122 sensor, E-selectin induc)
CC(C)OC(=O)N(C)C[C@H]1OCc2ccccc2-c2c(n(C)c3ccccc23)C(=O)N([C@H](C)CO)C[C@H]1C	none (no result: miR-122 sensor)
CCCNC(=O)N1CC2(CN(S(=O)(=O)c3cccc(OC)c3)C2)c2c(n(C)c3cc(OC)ccc23)[C@@H]1CO	none (no result: ERAP1 inh, miR-122 sensor, E-selectin induc, DENV2 CPE, CFTR F508del cor)
C[C@@H]1CN([C@@H](C)CO)C(=O)Cc2cc(NC(=O)Cn3cnnn3)ccc2O[C@H]1CN(C)Cc1ccc(Oc2ccccc2)cc1	E-selectin induc 283
C[C@@H]1CN([C@H](C)CO)C(=O)c2c(c3ccccc3n2C)-c2ccccc2CO[C@@H]1CN(C)S(=O)(=O)c1cccc(C#N)c1	none (no result: miR-122 sensor)
O=C1CCC/C=C/C[C@H](CC(=O)N(CCO)Cc2ccccc2)C(=O)N[C@@H](Cc2ccccc2)CO1	DENV2 CPE 25 (no result: ERAP1 inh)
C[C@@H]1CN([C@H](C)CO)C(=O)c2cccc(NC(=O)c3ccc(-c4nccs4)cc3)c2O[C@@H]1CN(C)Cc1ccc(Oc2ccccc2)cc1	none
CO[C@H]1CN(C)C(=O)c2ccc(NC(=O)c3cnccn3)cc2OC[C@@H](C)N(CC2CC2)C[C@@H]1C	DENV2 CPE 22 (no result: miR-122 sensor)
COc1ccc(-n2nnnc2C(c2ccccc2)N2CCN(C/C=C/c3ccccc3)CC2)cc1 (stereo unspecified)	CFTR F508del cor 10
COc1ccccc1-c1ccc2n(c1=O)C[C@H]1[C@H](CO)[C@@H](C(=O)N[C@H](C)c3ccccc3)[C@@H]2N1C	DENV2 CPE 74
CCCC(=O)Nc1ccc2c(c1)OC[C@H](C)N(C(=O)c1ccccc1F)C[C@H](C)[C@@H](OC)CN(C)C2=O	none (no result: miR-122 sensor)
C[C@@H]1CCCCO[C@@H](CN(C)C(=O)C2CCCCC2)[C@H](C)CN([C@@H](C)CO)C(=O)c2cc(NC(=O)CCCN(C)C)ccc2O1	none (no result: ERAP1 inh, miR-122 sensor, DENV2 CPE, CFTR F508del cor)
Cc1ccccc1S(=O)(=O)N1C(c2ccc(Cl)cc2)CC=C(C(=O)O)C1c1cccc(Cl)c1 (stereo unspecified)	DENV2 CPE 66.7 (no result: INS-1E GSIS act, miR-122 sensor)
COc1ccccc1NC(=S)NN=C(C)c1ccccn1	CFTR F508del cor 8.5
CNC[C@H]1Oc2c(NC(=O)c3ccc(-c4nccs4)cc3)cccc2C(=O)N([C@H](C)CO)C[C@H]1C	DENV2 CPE 41
Cc1cc(-c2ccccc2)nc(N(C)NC(=O)c2cccc(C(F)(F)F)c2)c1S(C)(=O)=O	none (no result: INS-1E GSIS act, ERAP1 inh, E-selectin induc, DENV2 CPE, CFTR F508del cor)
C[C@H](CO)N1C[C@H](C)[C@@H](CN(C)Cc2ccc(C(=O)O)cc2)Oc2c(NC(=O)Nc3ccccc3)cccc2C1=O	DENV2 CPE 30
CCC(=O)Nc1ccc2c(c1)OC[C@@H](C)N(Cc1ccccn1)C[C@@H](C)[C@@H](OC)CN(C)C2=O	none (no result: miR-122 sensor)

Source: PubChem (Broad Institute)
